This note sets out measurements from PubChem BioAssay.

A short description of test [1]: inhibitors of TNFa-induced NFkB p65 translocation, primary screen, imaging, HUVEC, MLSMR starter and 10KST1 sets (AID 438;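 active means inhibition above 20% together with a positive visual image hit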;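 further: compound added about 3h40 before a 20 min TNFalpha stimulation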;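 on inhibition: signal is the nuclear over cytoplasmic p65 intensity ratio per well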). As to conditions: HUVEC TNFa-induced p65 nuclear translocation; cell count: measured here: nuclei count (cytotoxicity indicator), at 2.08 µM; inhibition: at 2 µM, stronger effect = higher value, 0% TNFa-plus-vehicle, 100% no-TNFa wells.
Test [2] in a line: endothelial E-selectin expression blockers – imaging, HUVEC, immunofluorescence, MLSMR starter and 10KST1 sets, primary screen (AID 487;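 active means visually confirmed hit in the image check and inhibition above 20%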;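 on inhibition: signal is fraction of cell area covered by stained E-selectin grains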;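 on nuclei count: 100% = median nuclei count of all wells on the same plate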). The following applies: HUVEC TNFalpha-induced E-selectin immunofluorescence imaging, at 2 µM; inhibition: stronger effect = higher value; nuclei count: measured here: cell number, toxicity.
Test [3] is described as follows: Primary imaging screen for DUSP6 inhibitors that restore phospho-Erk in transfected HeLa cells, chemical complementation (AID 609;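 active means compounds giving at least 50% inhibition in the cell-based MKP-3 phosphatase rescue imaging test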;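 on inhibition: phospho-Erk level distribution per well compared with pooled transfected vehicle control wells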). As to conditions: HeLa MKP-3 transfected, phospho-Erk imaging KS statistic, at 10 µM, cells stimulated with TPA for 15 min.
Test [4] has as its target Dual specificity protein phosphatase 6 (Homo sapiens) (UniProt Q16828). Described as above. The following applies: HeLa MKP-3 transfected, phospho-Erk imaging KS statistic; at 10 µM; stronger effect = higher value; cells stimulated with TPA for 15 min.
Test [5] deals with Voltage-gated potassium channel subunit beta-2 (Rattus norvegicus) (UniProt P62483). As to the kind of experiment: inhibitors of rat Kvbeta2 reductase activity – biochemical, NADPH fluorescence, primary screen (AID 622;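 active means fluorescence slope higher than the sample average by over 3 SD, cut at about -0.22 in these data, passing the limit was not always enough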;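 further: slope of raw intensity against log time taken from 70 to 1610 s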). As to conditions: recombinant KvBeta, 4-cyanobenzaldehyde reduction, at 10 µM, stronger effect = higher value.
The target is the same in test [6]. As to the kind of experiment: enhancers of rat Kvbeta2 NADPH turnover – biochemical, NADPH fluorescence, primary screen (AID 623;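 active means NADPH fluorescence slope more negative than the mean of all samples by about 3 SD, 99.7% confidence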;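 further: fluorescence intensity change per second fitted from 20 to 320 s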). The following applies: Recombinant KvBeta, NADPH fluorescence decrease slope, 10 min; at 10 µM; stronger effect = lower value.
Test [7] concerns the target Muscarinic acetylcholine receptor M4 (Homo sapiens) (UniProt P08173). As to the kind of experiment: M4-linked GIRK flux change, two-sided – cell-based, HEK293 M4/GIRK, thallium flux, BTC-AM, M4 allosteric agonist project, primary screen (AID 625).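 Further: thallium influx through GIRK channels coupled to M4 in HEK293 cells with BTC-AM dye.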 As to conditions: at 10 µM, actives lie on both sides. In outline:
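Material – HEK293 cells with M4 receptor and GIRK channels · Buffer or medium – pH 7.3 thallium assay buffer · Doses – one dose, 10 µM final · Timing – cells overnight at 37 °C, BTC-AM loading 1 h, reads 2 min total · Measured by – kinetic fluorescence with BTC-AM dye · Controls – carbachol and DMSO controls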

Test [8] in a line: inhibitors of larval lipid processing in zebrafish, primary screen, whole organism, PED6 fluorescence, gall bladder and intestine (AID 686;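 active means a full or partial loss of lipid-probe fluorescence in the fish gall bladder, intestine or both, judged by eye; inactive means no fluorescence loss, or compound toxic to the fish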;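 further: larvae 5 to 7 days old with five fish per well; signal comes from phospholipase A2 cleavage of quenched PED6 carried via bile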). As to conditions: Zebrafish larvae PED6 lipid processing, fluorescence scoring; screened at 20 µM (by protocol). Put shortly: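 system = live zebrafish larvae aged 5-7 days, whole organism | probe or stimulus = ingested quenched lipid PED6 at 100 nM | doses = 20 µM single dose | timing = overnight exposure | detection = fluorescence microscopy with visual scoring of gall bladder and intestine | read-out = visual per-well fluorescence inhibition score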

A short description of test [9]: loss of swimming-algae plug formation – whole organism, Chlamydomonas reinhardtii, WT vs cilia-less mutant, absorbance, 96-well, primary screen (AID 463189;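 active means inhibition at or above 50% relative to wild type and mutant plate controls; inactive means inhibition below 50%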;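 further: 0% = wild type cc124 cells in DMSO and 100% = ciliumless bld1 mutant cells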). The following applies: Chlamydomonas reinhardtii gravitaxis, OD600 absorbance, 2 days; at 10 µM; stronger effect = higher value.
[10] abbreviates: measured here: cell density z-score.
[11] abbreviates: measured here: nuclear c-Myc green intensity z-score.
The mark [12] stands for this setting: measured here: nuclear pErk red intensity z-score, stronger effect = higher value.

Activity calls are given as the source filed them.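 How the source made its calls, unless noted: active means fluorescence slope after compound addition differing from the mean of all tested samples at 99.7% confidence, mostly higher but some lower; inactive means the rest.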

Sequence of Dual specificity protein phosphatase 6 (Homo sapiens) (Q16828 whole entry, looked up): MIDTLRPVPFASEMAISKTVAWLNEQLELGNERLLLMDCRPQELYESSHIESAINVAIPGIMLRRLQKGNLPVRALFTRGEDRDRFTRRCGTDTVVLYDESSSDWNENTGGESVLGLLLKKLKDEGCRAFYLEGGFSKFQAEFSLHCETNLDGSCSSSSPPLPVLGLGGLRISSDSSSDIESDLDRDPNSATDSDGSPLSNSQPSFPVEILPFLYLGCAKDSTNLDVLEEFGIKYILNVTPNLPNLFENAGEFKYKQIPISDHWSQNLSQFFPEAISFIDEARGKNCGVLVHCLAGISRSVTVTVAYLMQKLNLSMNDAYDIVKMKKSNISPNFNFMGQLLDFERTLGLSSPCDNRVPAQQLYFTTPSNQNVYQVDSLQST
Sequence of Muscarinic acetylcholine receptor M4 (Homo sapiens) (P08173 whole entry, looked up): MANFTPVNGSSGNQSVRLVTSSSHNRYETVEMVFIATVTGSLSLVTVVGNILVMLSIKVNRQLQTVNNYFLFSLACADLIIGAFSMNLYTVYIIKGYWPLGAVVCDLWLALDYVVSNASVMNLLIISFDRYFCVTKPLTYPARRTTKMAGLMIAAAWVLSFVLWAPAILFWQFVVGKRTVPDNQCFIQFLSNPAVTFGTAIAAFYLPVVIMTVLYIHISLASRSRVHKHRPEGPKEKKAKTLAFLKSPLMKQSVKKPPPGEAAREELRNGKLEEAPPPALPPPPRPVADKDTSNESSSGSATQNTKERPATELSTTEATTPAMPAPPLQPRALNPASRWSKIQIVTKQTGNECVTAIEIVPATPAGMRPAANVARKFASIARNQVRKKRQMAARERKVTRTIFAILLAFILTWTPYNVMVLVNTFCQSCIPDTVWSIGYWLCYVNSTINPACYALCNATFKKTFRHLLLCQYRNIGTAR
Sequence of Voltage-gated potassium channel subunit beta-2 (Rattus norvegicus) (P62483 whole entry, looked up): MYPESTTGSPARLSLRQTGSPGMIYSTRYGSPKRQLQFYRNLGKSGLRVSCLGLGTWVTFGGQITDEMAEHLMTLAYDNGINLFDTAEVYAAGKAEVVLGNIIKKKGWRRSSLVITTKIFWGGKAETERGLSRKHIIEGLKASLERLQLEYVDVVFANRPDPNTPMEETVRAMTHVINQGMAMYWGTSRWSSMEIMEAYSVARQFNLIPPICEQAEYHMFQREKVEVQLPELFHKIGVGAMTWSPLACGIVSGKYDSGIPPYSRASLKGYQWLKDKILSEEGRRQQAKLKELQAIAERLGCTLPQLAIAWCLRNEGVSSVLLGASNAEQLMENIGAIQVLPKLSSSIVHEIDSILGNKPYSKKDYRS

Consider `COc1cccc(N2CCN(C(=O)c3ccc(=O)oc3)CC2C)c1` (stereo unspecified), for which the cell count in test [1] was determined as 548. The inhibition in test [1] is -13.7% (inactive); in test [2], -2.6% (inactive); in test [4] it was -2.91% (inactive); in test [9], 13.7% (inactive). Besides, the nuclei count in test [2] is 114%. In addition, the z-score was 0.444 in [3] (setting [10]), -0.0742 in test [3] (setting [11]) and 1.46 in test [3] (setting [12]). The values for the fluorescence slope in [5] and in test [7] were -0.418 (inactive) and 0.00472 (inactive), respectively. Besides, the NADPH fluorescence slope in [6] was 6.4e-07 (inactive). For the same molecule, the molecule was classed as inactive in [8].

Turning to `COCCNc1nc2c(c(=O)n(C)c(=O)n2C)n1Cc1cccc(C(F)(F)F)c1`, the cell count in test [1] was 698. Also, the inhibition was 3% (inactive) in test [1], -94.2% (inactive) in test [2], 7.93% (inactive) in test [4] and 36.2% (inactive) in test [9]. Also, in test [2], the nuclei count was determined as 95.8%. Further, the z-score in [3] (setting [10]) is 0.711; in test [3] (setting [11]), -1.37; in test [3] (setting [12]), -0.346. For the same molecule, the fluorescence slope in test [5] is -0.559 (inactive); in test [7], 0.00743 (inactive). In test [6], the NADPH fluorescence slope is -8e-05 (inactive). Also, the call in [8] was inactive.

Consider `C=CC[N+](C)(C)CCCNC(=O)/C=N/O`, for which the cell count in test [1] is 665. Also, the inhibition in [1] is -3.3% (inactive); in test [2], -22.3% (inactive); in test [4], -9.53% (inactive); in [9], -5.25% (inactive). In test [2], this molecule came in with a nuclei count of 164%. For the same molecule, the z-score in test [3] (setting [10]) was 0.15; in test [3] (setting [11]) it was -0.161; in [3] (setting [12]), -1.51. The fluorescence slope in test [5] is -0.482 (inactive); in [7] it was 0.00537 (inactive). Moreover, the NADPH fluorescence slope in test [6] was -4.6e-05 (inactive). For the same molecule, the result in [8] was inactive.

Regarding `N#Cc1c2c(c(-c3ccccc3)[nH]c1=O)CCCC2`, the cell count in test [1] turned out to be 580. Further, the inhibition in test [1] was -9.4% (inactive); in test [2], -88.6% (inactive); in test [4] it was 16.5% (inactive); in test [9] it was -4.11% (inactive). For the same molecule, the nuclei count in [2] worked out at 140%. Further, the z-score in [3] (setting [10]) was -0.665; in test [3] (setting [11]), -0.156; in test [3] (setting [12]), -4.21. The fluorescence slope in [5] is -0.377 (inactive); in test [7], 0.00448 (inactive). The NADPH fluorescence slope in test [6] is -0.000105 (inactive). For the same molecule, the molecule was classed as inactive in test [8].

`O=C(O)c1cc2sccc2s1`: the cell count in test [1] is 643. Also, the inhibition is 0% (inactive) in test [1], 23.1% (inactive) in test [2], -6.48% (inactive) in test [4] and -3.38% (inactive) in test [9]. This molecule gave a nuclei count in test [2] of 160%. In addition, the z-score in [3] (setting [10]) was 0.481; in test [3] (setting [11]), -0.0742; in test [3] (setting [12]) it was -0.912. Moreover, the fluorescence slope was -0.465 (inactive) in test [5] and 0.005 (inactive) in test [7]. Besides, in [6], the NADPH fluorescence slope was -2.7e-05 (inactive). Further, in test [8], the result was inactive.

For the molecule `Cc1cc(=O)oc(C)c1C(=O)Nc1ccc2nsnc2c1`, the cell count in test [1] is 517. The inhibition in test [1] is -2% (inactive); in test [2], 3.2% (inactive); in test [4], 5.95% (inactive); in test [9] it was -6.75% (inactive). Besides, the nuclei count in test [2] was found to be 164%. The results for the z-score in test [3] (setting [10]), in test [3] (setting [11]) and in [3] (setting [12]) were 0.355, 0.546 and 0.697, respectively. The results for the fluorescence slope in test [5] and in test [7] were -0.278 (inactive) and 0.00564 (inactive), respectively. Besides, in test [6], the NADPH fluorescence slope was -2.8e-05 (inactive). Moreover, in [8], the molecule was called inactive.

On to `COc1cc(C2C(C(C)=O)=C(O)C(=O)N2c2ccc(Br)cn2)ccc1O` (stereo unspecified), for which the cell count in [1] turned out to be 406. The inhibition in test [1] was -8.5% (inactive); in test [2] it was -148% (inactive); in [4] it was -2.59% (inactive); in [9], 23.7% (inactive). The nuclei count in test [2] came to 180%. Further, the z-score was -0.216 in test [3] (setting [10]), -0.848 in test [3] (setting [11]) and 0.128 in test [3] (setting [12]). In addition, the fluorescence slope is -0.446 (inactive) in test [5] and 0.00394 (inactive) in test [7]. In addition, the NADPH fluorescence slope in test [6] is -0.000114 (inactive). Further, in test [8], the call was inactive.

As usually defined, the inhibition is the relative decrease from the control value, in per cent.
